This is an account of results in ChEMBL document CHEMBL1152550, “Synthesis and structure-activity relationships of N-aryl(indol-3-yl)glyoxamides as antitumor agents” (Bioorg Med Chem, 2009).

Holding throughout (type): functional, cell-based
In one assay the test system is L1210. The assay can be described thus: Cytotoxicity against mouse L1210 cells after 48 hrs by XTT assay. The following applies: L1210, 48 h. On the technique in general: Tetrazolium dyes change colour on reduction, which living cells bring about.
Assay [1] is described as follows: Cytotoxicity against human KB/HeLa cells after 48 hrs by XTT assay.
Another assay relates to SK-OV-3. Description: Cytotoxicity against human SKOV3 cells after 48 hrs by XTT assay. The settings on record: SK-OV-3, 48 h.
A short description of assay [2]: Cell cycle arrest in human KB/HeLa cells assessed as accumulation in G2/M phase by cytometric analysis. An outline of the steps:
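HeLa/KB cells; nuclei isolated with detergent lysis, trypsin, RNA digestion and spermine chromatin stabilisation, then stained stoichiometrically with propidium iodide. Read by flow cytometry with doublet discrimination, FL2 detector collecting 564–606 nm emission; DNA histograms analysed for cell cycle phase distribution across a concentration series (dose–response).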

Turning to `COc1cc(NC(=O)C(=O)c2cn(Cc3ccc(F)cc3)c3ccccc23)cc(OC)c1OC`, the IC50 (as a rule, the concentration that gives 50% inhibition) in the assay on L1210 is 0.378 µM; in assay [1] it was 0.378 µM; in the assay on SK-OV-3, 3.78 µM.
Take `O=C(Nc1ccccn1)C(=O)c1cn(Cc2ccc(F)cc2)c2ccccc12`: the IC50 was 8.3 µM in the assay with L1210, greater than 10 µM in assay [1] and greater than 10 µM in the assay with SK-OV-3.
As to `O=C(Nc1ccc(F)cc1)C(=O)c1cn(Cc2ccc(F)cc2)c2ccccc12`, the IC50 was 4.48 µM with L1210, 7.94 µM in assay [1] and greater than 10 µM in the assay with SK-OV-3.
In the same order, the values of `O=C(Nc1ccc([N+](=O)[O-])cc1)C(=O)c1cn(Cc2ccc(F)cc2)c2ccccc12` are greater than 10 µM, greater than 10 µM and greater than 10 µM.
On the same counts, the results for `O=C(Nc1cccnc1)C(=O)c1cn(Cc2ccc(F)cc2)c2ccccc12` are 4.69 µM, 4.69 µM and 4.69 µM.
Turning to `O=C(Nc1ccncc1)C(=O)c1cn(Cc2ccc(F)cc2)c2ccccc12`, the figures for the IC50 (with L1210; in assay [1]; in the assay with SK-OV-3) were 0.455 µM, 0.054 µM and 0.455 µM, respectively. Also, the Activity result in assay [2] was “Dose-dependent effect”.
On to `O=C(Nc1ccncc1)C(=O)c1cn(Cc2ccc(Cl)cc2)c2ccccc12` [INDIBULIN], for which the IC50 in the assay on L1210 stood at 0.044 µM; in assay [1], 0.044 µM; in the assay on SK-OV-3 it was 0.077 µM. The Activity result in assay [2] was “Dose-dependent effect”.
In the case of `N#Cc1ccc(NC(=O)C(=O)c2cn(Cc3ccc(F)cc3)c3ccccc23)cc1`, the IC50 (with L1210; in assay [1]; in the assay on SK-OV-3) was greater than 10 µM throughout.
As to `CCOC(=O)c1ccc(NC(=O)C(=O)c2cn(Cc3ccc(F)cc3)c3ccccc23)cc1`, the IC50 (with L1210; in assay [1]; with SK-OV-3) was 3.94 µM each time.
Take `O=C(Nc1ccc(Br)cc1)C(=O)c1cn(Cc2ccc(F)cc2)c2ccccc12`: the IC50 (in the assay with L1210; in assay [1]; in the assay on SK-OV-3) was 3.88 µM throughout.
Regarding `O=C(C(=O)N1CCN(c2ccncc2)CC1)c1cn(Cc2ccc(F)cc2)c2ccccc12`, the IC50 was 3.96 µM with L1210, greater than 10 µM in assay [1] and greater than 10 µM in the assay on SK-OV-3.
